Calls of active or inactive are those of the source. No cut-off for these calls is given here.
Tests used:
[1] = tested on: MCF7; assay: Cell cycle arrest in human MCF7 cells assessed as S phase accumulation at 2 times GI50 after 24 hrs by flow cytometry; assay type: functional
[2] = tested on: M21; assay: Inhibition of nuclear translocation of thioredoxin 1 in human M21 cells at 50 uM after 18 hrs by immunocytochemistry; assay type: functional, cell-based
How it was run: (§1)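 M21 cells seeded on fibronectin-coated coverslips, held 18 h at 37 °C, then treated with compounds (5–50 µM; reference agents 0.1–40 µM) or 0.1% DMSO. Fixed in 3.7% formaldehyde, permeabilized with 0.1% saponin, and blocked in 3% BSA. Stained 1 h at 37 °C with anti-thioredoxin-1 monoclonal (1/200), then with Alexa-488 anti-mouse IgG plus DAPI for nuclei.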

[3] = tested on: MCF7; assay: Cell cycle arrest in human MCF7 cells assessed as G2/M phase accumulation at 2 times GI50 after 24 hrs by flow cytometry; assay type: functional
[4] = tested on: MCF7; assay: Cell cycle arrest in human MCF7 cells assessed as […] phase accumulation at 2 times GI50 after 24 hrs by flow cytometry; assay type: functional
[5] = tested on: M21; assay: Inhibition of nuclear translocation of thioredoxin 1 in human M21 cells at 10 uM after 18 hrs by immunocytochemistry; assay type: functional, cell-based; how it was run: as §1
[6] = tested on: M21; assay: Inhibition of nuclear translocation of thioredoxin 1 in human M21 cells at 0.1 uM after 18 hrs by immunocytochemistry; assay type: functional, cell-based; how it was run: as §1
[7] = tested on: HT-29; assay: Growth inhibition of human HT29 cells after 48 hrs by sulforhodamine B assay; assay type: functional; conditions: HT-29, 48 h
How it was run: (§2)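 NCI-style sulforhodamine B assay. HT-29 (5×10³), M21 or MCF-7 (3.5×10³) cells were grown 24 h, then given DMSO-solubilized drug at 100 to 0.7 µM final (DMSO <0.5%) for 48 h. Fixed in cold 10% TCA, stained with 0.1% SRB, read at 585 nm after subtracting a day-0 plate. Inhibition is relative to DMSO controls; GI50 from at least triplicate runs.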

[8] = tested on: M21; assay: Growth inhibition of human M21 cells after 48 hrs by sulforhodamine B assay; assay type: functional; conditions: M21, 48 h; how it was run: as §2
[9] = tested on: MCF7; assay: Growth inhibition of human MCF7 cells after 48 hrs by sulforhodamine B assay; assay type: functional; conditions: MCF7, 48 h; how it was run: as §2
[10] = tested on: M21; assay: Inhibition of nuclear translocation of thioredoxin 1 in human M21 cells at 25 uM after 18 hrs by immunocytochemistry; assay type: functional, cell-based; how it was run: as §1

SMILES	Activity [1] [%]	Activity [2]	Activity [3] [%]	Activity [4] [%]	Activity [5]	also measured
CC(C)(C)c1ccc(NC(=O)NCCCl)cc1	24	inactive	58	17	inactive	
CC(=O)O[C@H]1C(=O)[C@@]2(C)[C@H]([C@H](OC(=O)c3ccccc3)[C@]3(O)C[C@H](OC(=O)[C@H](O)[C@@H](NC(=O)c4ccccc4)c4ccccc4)C(C)=C1C3(C)C)[C@]1(OC(C)=O)CO[C@@H]1C[C@@H]2O						Activity [6]: inactive
O=C(NCCCl)Nc1ccc2ccccc2c1		Active			Active	
O=C(NCCCl)Nc1cccc(OCc2ccccc2)c1		inactive			inactive	GI50 [7]: 2.9 µM; GI50 [8]: 6.5 µM; GI50 [9]: 10 µM
O=C(NCCCl)Nc1ccc(Oc2ccccc2)cc1					inactive	Activity [10]: inactive
O=C(NCCCl)Nc1ccc(I)cc1	33	Active	42	25	Active	
COc1cc2c(c(OC)c1OC)-c1ccc(OC)c(=O)cc1[C@@H](NC(C)=O)CC2 [COLCHICINE]	19		62	19		Activity [6]: inactive
O=C(NCCCl)Nc1ccc(OC2CCCC2)cc1	19	Active	9	72		
Cc1ccc(NC(=O)NCCCl)cc1C					inactive	Activity [10]: inactive
CC[C@]1(O)C[C@@H]2CN(CCc3c([nH]c4ccccc34)[C@@](C(=O)OC)(c3cc4c(cc3OC)N(C)[C@H]3[C@@](O)(C(=O)OC)[C@H](OC(C)=O)[C@]5(CC)C=CCN6CC[C@]43[C@@H]65)C2)C1						Activity [6]: inactive
O=C(NCCCl)Nc1cccc(OC2CCCCC2)c1	33	Active	8	59		
O=C(NCCCl)Nc1ccc(OC2CCCCCC2)cc1	19	Active	6	75		
O=C(NCCCl)Nc1ccc(C2CCCCC2)cc1	13	Active	16	71		
Cc1ccc(NC2=NCCO2)cc1C					Active	

Source: ChEMBL document CHEMBL1155784, “Aromatic 2-chloroethyl urea derivatives and bioisosteres. Part 2: Cytocidal activity and effects on the nuclear translocation of thioredoxin-1, and the cell cycle progression” (2008)
